High-throughput results (PubChem BioAssay)
Calb biofilm kill: clotrimazole potentiators killing C. albicans biofilm, primary screen, 4-compound mixtures | inhibition, % at 7.6 µM | AID 1242, 2008 | C. albicans biofilm persisters + clotrimazole, fluorescence viability; primary screen in compound mixtures of four per well | actives 0.02% (n = 120,000);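 active = inhibition above 30.3% in the primary screen of four-compound pools, then above 30% when the compound was retested; inconclusive = passed the primary limit but could not be retested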;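 also: compounds exposed to preformed 24 h biofilms for 48 h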
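System: C. albicans CAF4-2 wild-type biofilms; Medium: RPMI/MOPS medium, pH 7.0; Reagent: Clotrimazole, 50 µg/mL; Times: biofilm formation 24 h, compound exposure 48 h, 37 °C; Detection: 2-h Alamar Blue fluorescence, 535/590 nm excitation/emission; Evaluation: percent inhibition of biofilm viability.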
ROMK primary: ROMK potassium channel modulators, primary screen, cell-based, thallium flux, MLSMR library | ATP-sensitive inward rectifier potassium channel 1 (Homo sapiens), P48048 | B-score at 10 µM | AID 1918, 2009 | Tet-inducible ROMK, thallium flux fluorescence; actives lie on both sides | actives 2% (n = 130,000);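 active = signal ratio slope over the read window, or its plate-corrected B-score, at least 3 SD from the plate mean, either direction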;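 also: B-score of the F/F0 ratio slope over 7 to 12 s after thallium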
Target sequence (P48048 whole entry, looked up): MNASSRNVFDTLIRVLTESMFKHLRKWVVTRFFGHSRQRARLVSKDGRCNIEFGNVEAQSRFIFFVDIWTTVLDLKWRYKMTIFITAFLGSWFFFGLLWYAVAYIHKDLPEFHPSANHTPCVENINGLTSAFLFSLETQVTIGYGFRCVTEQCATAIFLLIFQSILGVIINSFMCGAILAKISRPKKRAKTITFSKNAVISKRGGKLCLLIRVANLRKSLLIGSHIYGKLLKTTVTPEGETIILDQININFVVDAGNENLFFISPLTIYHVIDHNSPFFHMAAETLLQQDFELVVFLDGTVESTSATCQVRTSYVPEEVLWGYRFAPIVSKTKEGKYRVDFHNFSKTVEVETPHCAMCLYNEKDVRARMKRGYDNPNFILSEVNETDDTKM
ROMK retest: ROMK channel modulator hit retest, confirmation, cell-based, thallium flux, duplicate, resupplied hits; normalized thallium flux (F/F0 slope) at 10 µM; AID 1917, 2009; fluorescence ratio; active compounds read low; shares compounds with ROMK primary; actives 54% (n = 3,000);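 active = Flux at 10 µM at least 3 SD below or above vehicle control mean in one or both replicates; inconclusive = no clear call, values can overlap the other calls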
Large screens that a line does not name were inactive (follow-up assays come after a bar, where shown). Shown is part of a subset that was picked to be rich in hits.

O=C(c1cc2nc(-c3ccc(F)cc3)cc(C(F)(F)F)n2n1)N1CCCC1	none (no result: Calb biofilm kill)
O=C1N=C2SCCN2/C1=C\c1ccc(Cl)cc1	ROMK primary -7.6 (no result: Calb biofilm kill) | ROMK retest 0.047
CCOC(=O)N1CCN(C(=O)CN(c2ccc(C)cc2)S(=O)(=O)c2c(C)noc2C)CC1	none (no result: Calb biofilm kill)
COc1ccc(C)cc1N(C(=O)c1ccccc1)c1nc2ccccc2s1	none (no result: ROMK primary)
Cc1ccc(C)n1-c1nn(S(=O)(=O)c2cccc3cccnc23)c2cccc(F)c12	none
O=C(COC(=O)c1nc(Cl)ccc1Cl)Nc1ccc2c(c1)OCO2	ROMK primary -1.7 | ROMK retest inactive
O=C(N1CCN(c2ccccn2)CC1)C(Cl)(Cl)Cl	none
COC(=O)CCCCCCCC(=O)Nc1nnc(C(F)(F)F)s1	none (no result: ROMK primary)
CC(c1ccccc1)N1C(=O)CC(Sc2ncccc2C(=O)O)C1=O (stereo unspecified)	ROMK primary 0.9 (no result: Calb biofilm kill) | ROMK retest inactive
CCOC(=O)c1cnc2ccccc2c1NCCc1ccc(OC)c(OC)c1	none (no result: Calb biofilm kill)
Nn1c(SCC(=O)NCCCc2ccccc2)nnc1-c1cccnc1	none (no result: ROMK primary)
CCOC(=O)c1sc2nc(COC(=O)c3c(F)cccc3F)[nH]c(=O)c2c1C	ROMK primary -2.4 | ROMK retest inactive
O=C(NCc1nnc(SCc2ccc(C(F)(F)F)cc2)n1-c1ccccc1)C12CC3CC(CC(C3)C1)C2	none
O=C(CCn1c2c(c3ccccc31)CCCC2)NNC(=O)c1ccc(Cl)c([N+](=O)[O-])c1	none
O=C(Cc1cn(Cc2cccc(Cl)c2)c2ccccc12)N1CCCC1	ROMK primary -3.2 | ROMK retest 0.059
Cc1ccccc1NC(=O)CSc1n[nH]c(-c2ccco2)n1	none
N#Cc1ccc(-c2ccco2)nc1SCC(=O)c1ccc(Cl)cc1	none (no result: Calb biofilm kill)
Nc1nc2ccccc2n1C(=O)c1ccc(F)cc1	none
CC(C)NC(=O)C1(O)c2ccccc2NC(=O)N1c1ccc(Cl)c(Cl)c1 (stereo unspecified)	none (no result: Calb biofilm kill, ROMK primary) | ROMK retest inconclusive
O=C(N/N=C/c1cccs1)c1cc(-c2ccncc2)nc2ccccc12	ROMK primary 4.2 | ROMK retest inactive
O=C(CCn1c2c(c3ccccc31)CCCC2)NNC(=O)c1ccc([N+](=O)[O-])cc1	none (no result: ROMK primary) | ROMK retest 0.048
CCOc1ccc(N(CC(=O)N2CCN(c3ccccc3)CC2)S(=O)(=O)c2c(C)noc2C)cc1	none (no result: Calb biofilm kill, ROMK primary) | ROMK retest inactive
Cc1cc(C)cc(NC(=S)NC2CC3CCCC(C2)N3C2CCCC2)c1 (stereo unspecified)	none
O=C(Nc1cnc2ccccc2c1)c1cccc(-n2cnnn2)c1	none (no result: Calb biofilm kill, ROMK primary) | ROMK retest 0.06
CC(C)c1ccc(NC(=O)C2C3C=CC4(CN(CCCN5CCOCC5)C(=O)C24)O3)cc1 (stereo unspecified)	none (no result: Calb biofilm kill)
CCN(CC)C(=O)c1ccc2c(c1[N+](=O)[O-])C(=O)c1ccccc1C2=O	none (no result: ROMK primary)
C/C(=N\NC(=O)Cn1cc([N+](=O)[O-])cn1)c1ccc(O)cc1	none
CN(C)C(=S)c1ccc(N(C)C)cc1	none (no result: ROMK primary)
O=C(O)c1ccc(N2C(=O)c3ccc(C(=O)c4cccc([N+](=O)[O-])c4)cc3C2=O)cc1	ROMK primary 2.2 | ROMK retest inactive
C/C=C\C=C\C(=O)Nc1cccc(C2=NOC3(C2)C[C@H](C(N)=O)N(C(=O)c2ccccc2C(=O)c2ccccc2)C3)c1 (stereo partly specified)	none (no result: ROMK primary)
CC(C)CC(NS(=O)(=O)c1ccccc1)C(=O)O (stereo unspecified)	none (no result: Calb biofilm kill)
COc1ccc(NC(=O)C2CCCN2C(=O)NCc2ccccc2)c(OC)c1 (stereo unspecified)	none (no result: Calb biofilm kill)
COc1ccc(NC(=O)/C(Cl)=C(/Cl)S(=O)Cc2ccccc2)cn1 (stereo unspecified)	ROMK primary -3.5 (no result: Calb biofilm kill) | ROMK retest 0.047
COc1cccc(OCCNc2cc(N3CCCCC3)ccc2[N+](=O)[O-])c1	none (no result: Calb biofilm kill)
CCCNC(=O)c1nnsc1S(=O)(=O)c1ccc(Cl)cc1	Calb biofilm kill 34, ROMK primary -4.9 | ROMK retest 0.047
CC(=O)c1c(C)[nH]c(C(=O)OCCCCN2C(=O)c3ccccc3C2=O)c1C	none (no result: Calb biofilm kill, ROMK primary) | ROMK retest 0.061
Cc1[nH]nc(SCC(=O)NCc2ccccc2)c1[N+](=O)[O-]	ROMK primary -2.3 | ROMK retest inactive
CCC(=O)Oc1ccc2c(c1)O/C(=C\c1ccco1)C2=O	ROMK primary -7.4 | ROMK retest 0.051
CC(=O)Cc1nsc(NC(=O)c2ccc(-c3cccc(Cl)c3)o2)n1	ROMK primary 4.3 | ROMK retest inactive
O=C(O)C1=C[C@@H](c2ccc(F)cc2)C[C@@H](OCCCCO)O1	none (no result: ROMK primary)
CCOC(=O)/C(C(=O)Nc1ccc(Br)cc1)=C1/NC(C)(C)Cc2ccccc21	none
CCOc1ccc2ncc(S(=O)(=O)c3ccccc3)c(N3CCC4(CC3)OCCO4)c2c1	none (no result: ROMK primary)
COC(=O)c1cnn(-c2ccccc2)c1-n1cccc1C=O	ROMK primary -5.7 | ROMK retest inactive
CCCSc1nc2sc3c(c2c(=O)[nH]1)CCN(Cc1ccccc1)C3	ROMK primary -5.4 (no result: Calb biofilm kill) | ROMK retest 0.03
CC1Cc2ccccc2N1C(=O)CSc1nnc(Cc2ccccc2)n1CCc1ccccc1 (stereo unspecified)	ROMK primary -3.9 (no result: Calb biofilm kill) | ROMK retest 0.062
O=C1c2cccc(OCC(=O)N3CCCc4ccccc43)c2CCN1Cc1ccccc1	none (no result: ROMK primary)
CCOC(=O)c1[nH]c2ccccc2c1NC(=S)Nc1cccc(C)c1	none | ROMK retest inactive
COc1cccc(-c2csc3nc[nH]c(=O)c23)c1	none (no result: Calb biofilm kill)
O=C(c1cccs1)N1CCN(CCCc2ccccc2)CC1	none (no result: Calb biofilm kill)
C=CC1CN(CC(=O)OC)S(=O)(=O)c2ccccc21 (stereo unspecified)	none (no result: ROMK primary) | ROMK retest inactive
CCOC(=O)c1[nH]c2ccccc2c1NC(=S)Nc1ccccc1	none
Cc1ccc(C2C=C(c3ccccc3)Nc3nc(N4C(=O)CCC4=O)nn32)cc1 (stereo unspecified)	none
Cc1ccc(C(=O)N/C(=C\c2ccc(-c3cccc([N+](=O)[O-])c3)o2)C(=O)NC(C)(C)C)cc1	none (no result: ROMK primary)
O=C(N1CCN(c2ccccn2)CC1)N1c2ccccc2Sc2ccccc21	ROMK primary 3.3 (no result: Calb biofilm kill) | ROMK retest inactive
Clc1ccc(-n2nnnc2-c2ccno2)cc1	none (no result: ROMK primary)
CC(C)OC(=O)c1c2c(n3ccccc13)C(=O)c1ccccc1C2=O	none (no result: ROMK primary) | ROMK retest 0.051
O=c1[nH]c(C(Cl)Cl)nc2sc3c(c12)CCN(Cc1ccccc1)C3	none
Cc1ccc(C(=O)N2CCN(c3ccccn3)CC2)cc1	none
CS(=O)(=O)c1ccccc1C(=O)Nc1nc2ccccc2[nH]1	none (no result: ROMK primary)
O=C1COc2ccc(C(=O)COC(=O)Cc3ccc(Cl)cc3)cc2N1	none
C/C=C1\C(OC2OC(CO)C(O)C(O)C2O)OC=C(C(=O)OC)C1CC(=O)OCC1C(C)C(OC(=O)CC2C(C(=O)OC)=COC(OC3OC(CO)C(O)C(O)C3O)/C2=C\C)CC1C(CO)CO (stereo unspecified)	none (no result: ROMK primary)
COc1ccc(CNCC(O)(c2ccc(Cl)cc2)c2ccc(Cl)cc2)cc1	none (no result: Calb biofilm kill)
COc1cc(SC)ccc1C(=O)NCCOc1ccc(F)cc1	none (no result: ROMK primary)
Cc1cc(C)n(C2CCCCC2OC(=O)c2ccccc2)n1 (stereo unspecified)	none (no result: Calb biofilm kill)
O=C(c1cccc(F)c1)N1CCN(C(=O)c2cc(-c3ccc(Cl)cc3Cl)on2)CC1	ROMK primary -4.2 (no result: Calb biofilm kill) | ROMK retest inconclusive
O=C(COC(=O)c1c2c(nc3ccccc13)CCCC2)Nc1ccc2c(c1)OCO2	none (no result: Calb biofilm kill, ROMK primary) | ROMK retest inactive
Cc1c(C(=O)N2CCCCC2)oc2ccc(S(=O)(=O)N3CC(C)CC(C)C3)cc12 (stereo unspecified)	none (no result: Calb biofilm kill)
Cc1[nH]nc(SCC(=O)NCCc2ccccc2)c1[N+](=O)[O-]	none (no result: ROMK primary)
O=C(CS(=O)(=O)Cc1ccccc1)N1CCN(C(=O)c2ccco2)CC1	none (no result: Calb biofilm kill)
